Source: publication PMC7453568 (ACS Central Science, 2020)
Entries after “also recorded” stand apart in the source; their conditions may differ.

How the values were obtained:
[1] = tested on: pErk; test: Erk signaling; format: cell-based, human; settings: for pErk: MIA PaCa-2 and NCI-H23 cells, 6 and 24 h
Procedure, shortened: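 Human KRAS^G12C cancer cells were treated for 24 h over a degrader dose range (NCI-H2030, heterozygous NCI-H23). Separately, MIA PaCa-2 and NCI-H23 received degrader or parent covalent inhibitor for 6 and 24 h, and time courses used 2.5 μM degrader. pErk and total Erk were immunoblotted and quantified against DMSO-treated cells. Lysates came from independent wells harvested the same day. Time-course data: mean ± SD, two biological replicates.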

[2] = tested on: NCI-H2030 cells; test: Cell viability assay; format: cell-based, human; settings: homozygous NCI-H2030 cells, MTS, 72 h
[3] = tested on: NCI-H23 cells; test: Cell viability assay; format: cell-based, human; settings: heterozygous NCI-H23 cells, MTS, 72 h
[4] = biological target: T1, KRAS^G12C (Homo sapiens, UniProt P01116, G12C); test: KRAS^G12C degradation, total KRAS levels by immunoblotting; format: cell-based
[5] = biological target: T1, KRAS^G12C; test: KRAS^G12C engagement, band shift of PROTAC-conjugated KRAS on immunoblot; format: cell-based; settings: 2.5 μM
Procedure, shortened: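 KRAS was immunoblotted from independent wells harvested the same day. Engagement was the intensity of the higher-molecular-weight, PROTAC-modified band relative to unbound KRAS in DMSO samples. Mean ± SD, two biological replicates.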

[6] = biological target: KRAS^G13D (Homo sapiens, UniProt P01116, G13D); test: KRAS engagement/degradation in HCT 116 cells; format: cell-based; settings: HCT 116 cells (heterozygous KRAS^G13D), up to 10 μM
[7] = MIA PaCa-2, NCI-H23 and SW1573 cells, 2.5 μM, 6-72 h time course
[8] = NCI-H2030 cells, 2.5 μM, 24 h time course

Which results are given for `C=C(F)C(=O)N1CCN(c2nc(OC[C@@H]3CCCN3C)nc3c2CCN(c2cccc4cccc(Cl)c24)C3)C[C@@H]1CC#N` [MRTX849]?
pErk ([1]; 0.10 μM): suppressed; cell viability (antiproliferative potency) [2]: more antiproliferative; cell viability (antiproliferative potency) [3]: more antiproliferative

`C=C(F)C(=O)N1CCN(c2nc(OC[C@@H]3CCCN3CCCOCCC(=O)N[C@H](C(=O)N3C[C@H](O)C[C@H]3C(=O)NCc3ccc(-c4scnc4C)cc3)C(C)(C)C)nc3c2CCN(c2cccc4cccc(Cl)c24)C3)C[C@@H]1CC#N` [LC-2] was tested. Which Dmax ([4]; MIA PaCa-2, MIA PaCa-2 cells, KRAS^G12C +/+, 24 h) did it give?
The Dmax was roughly 75%.

And the “duration of KRAS degradation” value [4, 7]?
Its value is “sustained up to 72 h”.

What about the “time to maximal KRAS degradation” value [4, 7] of the same compound?
The value was no more than 24 h.

What about the Dmax ([4]; NCI-H23, NCI-H23 cells, KRAS^G12C +/−, 24 h) of the same compound?
Its Dmax is roughly 90%.

And the KRAS degradation ([4]; NCI-H23 cells (heterozygous))?
The KRAS degradation was greater than 50%.

What about the “KRAS degradation with neddylation inhibition” value ([4]; NCI-H23 cells, 2.5 μM LC-2, 24 h) of the same compound?
The value was “rescues; also recorded: rescued KRAS degradation”.

What about the “KRAS^G12C level rebound” value ([4]; NCI-H23 cells, 2.5 μM, 72 h time course) of the same compound?
The value was “began to rebound at 72 h”.

What about the Dmax ([4]; NCI-H358, NCI-H358 cells, KRAS^G12C +/−, 24 h) of the same compound?
The Dmax was roughly 40%.

What about the Dmax ([4]; NCI-H2030, NCI-H2030 cells, KRAS^G12C +/+, 24 h) of the same compound?
Its Dmax is roughly 75%.

And the “KRAS^G12C levels with neddylation inhibitor MLN4924” value ([4]; NCI-H2030 cells, 1 μM MLN4924, 2.5 μM LC-2, 4 h)?
Its value is “rescued KRAS^G12C levels”.

What about the “KRAS^G12C levels with proteasome inhibitor epoxomicin” value ([4]; NCI-H2030 cells, 1 μM epoxomicin, 2.5 μM LC-2, 4 h) of the same compound?
Its value is “rescued KRAS^G12C levels”.

What about the “KRAS^G12C degradation” value ([4]; NCI-H2030 cells, 2.5 μM, 4 h) of the same compound?
Its value is roughly 65%.

What about the “persistence of maximal degradation” value [4, 8] of the same compound?
The value was “persisted up to 24 h; also recorded: maintained up to 24 h”.

And the “time to maximum degradation” value [4, 8]?
Its value is no more than 8 h.

And the “lowest concentration inducing maximal degradation of endogenous KRAS^G12C” value ([4]; NCI-H2030 cells, 24 h)?
Its value is 2.5 µM.

And the “KRAS levels, dose response” value ([4]; NCI-H2030 cells, 24 h, increasing concentrations)?
Its value is “degrades KRAS^G12C in a dose-dependent manner”.

And the Dmax ([4]; SW1573, SW1573 cells, KRAS^G12C +/+, 24 h)?
The Dmax was roughly 90%.

And the “time to maximal degradation” value ([4]; SW1573 cells, 2.5 μM, 24 h time course)?
Its value is 12 h.

What about the “time at which KRAS^G12C binding/engagement is seen” value ([5]; NCI-H2030 cells) of the same compound?
The value was no more than 1 h.

And the “time at which KRAS engagement is seen” value ([5]; SW1573 cells)?
Its value is no more than 1 h.

And the “engagement or degradation of KRAS^G13D” value [6]?
Its value is “No engagement or degradation”.

And the pErk ([1]; 2.5 μM)?
Its pErk is “suppressed”.

What about the “pErk signaling, dose response” value ([1]; NCI-H23 cells, 24 h) of the same compound?
The value was “dose-dependent decrease”.

What about the “pErk signaling, dose response” value ([1]; NCI-H2030 cells, 24 h) of the same compound?
Its value is “dose-dependent decrease”.

What about the “pErk levels versus DMSO-treated cells” value ([1]; SW1573 cells, 2.5 μM, 24 h) of the same compound?
Its value is “significantly lower”.

And the “total Erk versus DMSO” value ([1]; SW1573 cells, 2.5 μM, all time points)?
Its value is “increased”.

And the “phosphorylated Erk” value ([1]; SW1573 cells, 2.5 μM, between 1 and 4 h)?
The value was “inhibited”.

What about the pErk levels ([1]; SW1573 cells, 2.5 μM, between 8 and 24 h) of the same compound?
The pErk levels was “rebounded”.
